# Reference: publication PMC11318567 (Computational and Structural Biotechnology Journal, 2024)
# “Also recorded” adds a separate entry of the source.
# What was measured:
# DNA-PK = DNA-PK (Homo sapiens, UniProt P78527); assay: KinaseProfiler kinase activity assay; assay type: biochemical
# In short: (§1)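 Radiometric activity assay with 10 µM test compound, added first from a 50× stock in 100 % DMSO, with no compound–kinase pre-incubation. Full activity came from 2 % DMSO wells without compound. The 0 % baseline came from a reference inhibitor: KU55933 for ATM, PI-103 for DNA-PK.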
# Fms = Fms (Homo sapiens, UniProt P07333); assay: KinaseProfiler kinase activity assay; assay type: biochemical
# MEKK3 = MEKK3 (Homo sapiens, UniProt Q99759); assay: KinaseProfiler kinase activity assay; assay type: biochemical
# In short: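 Kinase was prepared in 50 mM HEPES, 1 mM EDTA, 10 mM DTT, 0.01 % Brij-35. Activity was measured radiometrically with 10 µM test compound added first from a 50× DMSO stock, without pre-incubation. Activity is expressed relative to 2 % DMSO control wells (100 %) and staurosporine blank wells (0 %).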
# human topo IIα [1] = target: T1, human topo IIα (Homo sapiens, UniProt P11388); assay: Human topoisomerase IIα-mediated cleavage assay; assay type: biochemical; conditions: 7.8-125 μM
# [2] = Solubility as observed during preparation for assays; assay type: physicochemical
# JAK2 = JAK2 (Homo sapiens, UniProt O60674); assay: KinaseProfiler kinase activity assay; assay type: biochemical
# human topo IIα [3] = target: T1, human topo IIα; assay: Human topo IIα competitive cleavage assay; assay type: biochemical; conditions: in the presence of 50 μM etoposide
# wheatgerm topo I = assay: Wheatgerm topo I unwinding assay; assay type: biochemical, wheat germ; conditions: 7.8, 15.6, 31.25, 125 μM
# In short: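 Wheat germ topo I plasmid unwinding run in duplicate at 7.8, 15.6, 31.25 and 125 µM test compound, with the intercalator m-AMSA as positive control.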
# ATM = ATM (Homo sapiens, UniProt Q13315); assay: KinaseProfiler kinase activity assay; assay type: biochemical
# In short: as §1
# Flt3 = Flt3 (Homo sapiens, UniProt P36888); assay: KinaseProfiler kinase activity assay; assay type: biochemical
# [4] = target: ATPase domain of topo IIα (Homo sapiens, UniProt P11388); assay: 1H STD NMR experiments; assay type: binding; conditions: protein:ligand ratio 1:100
# In short: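 Runs were at 600 MHz, 25 °C, with a 100 ms T₁ρ filter. On-resonance saturation was at −0.727 ppm and off-resonance at 30 ppm. Saturation was 0.5 or 1 s depending on compound, with relaxation delay 4 or 1.5 s. Epitope maps come from STD amplification factors.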
# Ret = Ret (Homo sapiens, UniProt P07949); assay: KinaseProfiler kinase activity assay; assay type: biochemical
# In short: (§2)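 Radiometric kinase activity assay. Test compound was made as a 50× stock in 100 % DMSO and added first to 10 µM, with no pre-incubation before reaction start. Kinase was prepared in 20 mM MOPS, 1 mM EDTA, 0.01 % Brij-35, 5 % glycerol, 0.1 % β-mercaptoethanol, 1 mg/mL BSA. Full-activity wells had 2 % DMSO without compound. Blank wells with staurosporine set 0 % activity.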
# Src(1-530) = Src(1-530) (Homo sapiens, UniProt P12931); assay: KinaseProfiler kinase activity assay; assay type: biochemical
# In short: as §2
# PDGFRα = PDGFRα (Homo sapiens, UniProt P16234); assay: KinaseProfiler kinase activity assay; assay type: biochemical
# In short: as §2
# cKit = cKit (Homo sapiens, UniProt P10721); assay: KinaseProfiler kinase activity assay; assay type: biochemical
# In short: as §2
# c-RAF = c-RAF (Homo sapiens, UniProt P04049); assay: KinaseProfiler kinase activity assay; assay type: biochemical
# In short: (§3)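 Radiometric kinase assay of test compound at 10 µM, added first from a 50× DMSO stock with no pre-incubation. Kinase was diluted in 45 mM TRIS, 0.4 mM EGTA, 18 mM DTT, 0.02 % Triton X-100, 1 mM sodium orthovanadate, 1 mM β-glycerophosphate, 2 % glycerol. Solvent wells (2 % DMSO) gave 100 % activity. Staurosporine blank wells defined 0 % activity.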
# PKBα = PKBα (Homo sapiens, UniProt P31749); assay: KinaseProfiler kinase activity assay; assay type: biochemical
# In short: as §2
# PKA = PKA (Homo sapiens, UniProt P17612); assay: KinaseProfiler kinase activity assay; assay type: biochemical
# In short: as §2
# B-Raf = B-Raf (Homo sapiens, UniProt P15056); assay: KinaseProfiler kinase activity assay; assay type: biochemical
# In short: as §3
# FGFR3 = FGFR3 (Homo sapiens, UniProt P22607); assay: KinaseProfiler kinase activity assay; assay type: biochemical
# In short: as §2
# [5] = test system: panel of 20 human protein kinases; assay: KinaseProfiler, whole panel; assay type: biochemical; conditions: 10 µM
# human topo IIβ = human topo IIβ (Homo sapiens, UniProt Q02880); assay: Human topo IIβ-mediated decatenation assay; assay type: biochemical
# Flt1 = Flt1 (Homo sapiens, UniProt P17948); assay: KinaseProfiler kinase activity assay; assay type: biochemical
# EGFR = EGFR (Homo sapiens, UniProt P00533); assay: KinaseProfiler kinase activity assay; assay type: biochemical
# In short: as §2
# IGF-1R = IGF-1R (Homo sapiens, UniProt P08069); assay: KinaseProfiler kinase activity assay; assay type: biochemical
# [6] = test system: NCI-60 human cancer cell lines; assay: NCI-60 screening, whole panel; assay type: cell-based; conditions: 10 µM
# CDK1/cyclinB = CDK1/cyclinB (Homo sapiens, UniProt P06493); assay: KinaseProfiler kinase activity assay; assay type: biochemical
# In short: as §2
# human topo II = human topo II (Homo sapiens, UniProt P11388); assay: Competitive ATPase assay; assay type: biochemical; conditions: IC50 versus ATP concentration
# In short: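 NADH-coupled ATPase (pyruvate kinase/lactate dehydrogenase, phosphoenolpyruvate) with human topo II at 14 nM final and linear pBR322. Buffer was 20 mM Tris-HCl, 5 mM Mg acetate, 125 mM K acetate, 2 mM DTT, pH 7.9. Compound in DMSO went in before enzyme, then a 10–15 min OD340 pre-run. ATP was added at varying concentrations and OD340 followed for up to 30 min at 37 °C, in duplicate. Hydrolysis rates vs ATP gave IC50 at each ATP level.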
# FGFR1 = FGFR1 (Homo sapiens, UniProt P11362); assay: KinaseProfiler kinase activity assay; assay type: biochemical
# In short: as §2
# U251 = assay: NCI-60 screening; assay type: cell-based; conditions: Homo sapiens, U-251, read-out: inhibition of cell growth
# SK-MEL-5 = assay: NCI-60 screening; assay type: cell-based; conditions: Homo sapiens, SK-MEL-5, read-out: inhibition of cell growth
# human topo IIα [7] = target: T1, human topo IIα; assay: Human topo IIα-mediated decatenation assay; assay type: biochemical
# T1 sequence (P11388 whole entry): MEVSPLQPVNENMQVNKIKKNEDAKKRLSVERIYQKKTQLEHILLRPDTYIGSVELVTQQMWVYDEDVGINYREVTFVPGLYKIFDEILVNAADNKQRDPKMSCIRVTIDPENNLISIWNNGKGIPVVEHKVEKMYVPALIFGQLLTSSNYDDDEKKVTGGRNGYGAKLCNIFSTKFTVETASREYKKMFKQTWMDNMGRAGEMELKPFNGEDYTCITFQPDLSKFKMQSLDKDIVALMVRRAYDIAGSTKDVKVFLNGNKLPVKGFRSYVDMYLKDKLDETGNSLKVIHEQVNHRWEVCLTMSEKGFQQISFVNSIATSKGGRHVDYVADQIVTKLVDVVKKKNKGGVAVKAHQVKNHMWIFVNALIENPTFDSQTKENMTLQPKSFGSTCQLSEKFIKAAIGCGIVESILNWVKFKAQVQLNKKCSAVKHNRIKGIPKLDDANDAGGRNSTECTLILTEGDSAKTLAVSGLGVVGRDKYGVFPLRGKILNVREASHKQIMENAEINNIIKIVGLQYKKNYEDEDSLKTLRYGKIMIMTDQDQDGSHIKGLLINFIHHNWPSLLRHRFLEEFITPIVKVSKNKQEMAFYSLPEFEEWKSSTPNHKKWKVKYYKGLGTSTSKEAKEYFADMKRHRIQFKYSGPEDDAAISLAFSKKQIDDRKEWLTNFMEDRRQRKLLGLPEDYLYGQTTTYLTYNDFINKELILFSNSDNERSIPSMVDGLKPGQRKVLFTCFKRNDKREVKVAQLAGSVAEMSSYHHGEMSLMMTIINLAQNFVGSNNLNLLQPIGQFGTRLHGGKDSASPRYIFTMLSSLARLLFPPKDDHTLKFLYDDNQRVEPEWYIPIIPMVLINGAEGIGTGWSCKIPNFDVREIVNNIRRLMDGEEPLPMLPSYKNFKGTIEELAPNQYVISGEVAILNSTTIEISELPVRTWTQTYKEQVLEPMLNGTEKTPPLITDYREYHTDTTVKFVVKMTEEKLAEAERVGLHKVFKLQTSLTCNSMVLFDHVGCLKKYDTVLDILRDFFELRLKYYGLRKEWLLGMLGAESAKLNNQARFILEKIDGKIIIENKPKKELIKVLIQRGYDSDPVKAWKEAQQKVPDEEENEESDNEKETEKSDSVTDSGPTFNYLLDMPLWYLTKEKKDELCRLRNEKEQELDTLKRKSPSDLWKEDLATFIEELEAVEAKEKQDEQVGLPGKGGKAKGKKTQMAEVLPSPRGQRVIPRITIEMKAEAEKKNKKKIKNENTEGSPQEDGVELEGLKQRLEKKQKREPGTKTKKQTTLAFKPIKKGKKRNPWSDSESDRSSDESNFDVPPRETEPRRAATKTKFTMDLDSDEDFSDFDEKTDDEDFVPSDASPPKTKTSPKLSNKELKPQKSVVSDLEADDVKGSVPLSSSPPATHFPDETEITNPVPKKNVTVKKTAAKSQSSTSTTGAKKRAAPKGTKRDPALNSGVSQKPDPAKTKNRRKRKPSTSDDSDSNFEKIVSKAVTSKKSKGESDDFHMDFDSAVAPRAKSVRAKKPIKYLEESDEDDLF
# Sequence of ATPase domain of topo IIα (P11388 1-453 limits assumed): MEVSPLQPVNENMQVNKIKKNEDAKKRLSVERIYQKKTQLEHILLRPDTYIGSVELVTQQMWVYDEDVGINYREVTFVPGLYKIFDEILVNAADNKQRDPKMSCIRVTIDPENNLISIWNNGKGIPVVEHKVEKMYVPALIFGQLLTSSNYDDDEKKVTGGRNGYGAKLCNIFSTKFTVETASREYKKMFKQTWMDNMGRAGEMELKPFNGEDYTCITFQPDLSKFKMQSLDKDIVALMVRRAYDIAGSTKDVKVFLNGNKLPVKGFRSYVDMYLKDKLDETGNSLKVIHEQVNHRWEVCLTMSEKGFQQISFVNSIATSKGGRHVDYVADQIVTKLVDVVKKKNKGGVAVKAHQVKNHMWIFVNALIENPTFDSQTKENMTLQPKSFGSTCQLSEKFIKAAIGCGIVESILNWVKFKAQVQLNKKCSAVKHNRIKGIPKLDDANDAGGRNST
# Sequence of human topo II (P11388 whole entry): as the sequence (P11388 whole entry) above
# Sequence of human topo IIβ (Q02880 whole entry): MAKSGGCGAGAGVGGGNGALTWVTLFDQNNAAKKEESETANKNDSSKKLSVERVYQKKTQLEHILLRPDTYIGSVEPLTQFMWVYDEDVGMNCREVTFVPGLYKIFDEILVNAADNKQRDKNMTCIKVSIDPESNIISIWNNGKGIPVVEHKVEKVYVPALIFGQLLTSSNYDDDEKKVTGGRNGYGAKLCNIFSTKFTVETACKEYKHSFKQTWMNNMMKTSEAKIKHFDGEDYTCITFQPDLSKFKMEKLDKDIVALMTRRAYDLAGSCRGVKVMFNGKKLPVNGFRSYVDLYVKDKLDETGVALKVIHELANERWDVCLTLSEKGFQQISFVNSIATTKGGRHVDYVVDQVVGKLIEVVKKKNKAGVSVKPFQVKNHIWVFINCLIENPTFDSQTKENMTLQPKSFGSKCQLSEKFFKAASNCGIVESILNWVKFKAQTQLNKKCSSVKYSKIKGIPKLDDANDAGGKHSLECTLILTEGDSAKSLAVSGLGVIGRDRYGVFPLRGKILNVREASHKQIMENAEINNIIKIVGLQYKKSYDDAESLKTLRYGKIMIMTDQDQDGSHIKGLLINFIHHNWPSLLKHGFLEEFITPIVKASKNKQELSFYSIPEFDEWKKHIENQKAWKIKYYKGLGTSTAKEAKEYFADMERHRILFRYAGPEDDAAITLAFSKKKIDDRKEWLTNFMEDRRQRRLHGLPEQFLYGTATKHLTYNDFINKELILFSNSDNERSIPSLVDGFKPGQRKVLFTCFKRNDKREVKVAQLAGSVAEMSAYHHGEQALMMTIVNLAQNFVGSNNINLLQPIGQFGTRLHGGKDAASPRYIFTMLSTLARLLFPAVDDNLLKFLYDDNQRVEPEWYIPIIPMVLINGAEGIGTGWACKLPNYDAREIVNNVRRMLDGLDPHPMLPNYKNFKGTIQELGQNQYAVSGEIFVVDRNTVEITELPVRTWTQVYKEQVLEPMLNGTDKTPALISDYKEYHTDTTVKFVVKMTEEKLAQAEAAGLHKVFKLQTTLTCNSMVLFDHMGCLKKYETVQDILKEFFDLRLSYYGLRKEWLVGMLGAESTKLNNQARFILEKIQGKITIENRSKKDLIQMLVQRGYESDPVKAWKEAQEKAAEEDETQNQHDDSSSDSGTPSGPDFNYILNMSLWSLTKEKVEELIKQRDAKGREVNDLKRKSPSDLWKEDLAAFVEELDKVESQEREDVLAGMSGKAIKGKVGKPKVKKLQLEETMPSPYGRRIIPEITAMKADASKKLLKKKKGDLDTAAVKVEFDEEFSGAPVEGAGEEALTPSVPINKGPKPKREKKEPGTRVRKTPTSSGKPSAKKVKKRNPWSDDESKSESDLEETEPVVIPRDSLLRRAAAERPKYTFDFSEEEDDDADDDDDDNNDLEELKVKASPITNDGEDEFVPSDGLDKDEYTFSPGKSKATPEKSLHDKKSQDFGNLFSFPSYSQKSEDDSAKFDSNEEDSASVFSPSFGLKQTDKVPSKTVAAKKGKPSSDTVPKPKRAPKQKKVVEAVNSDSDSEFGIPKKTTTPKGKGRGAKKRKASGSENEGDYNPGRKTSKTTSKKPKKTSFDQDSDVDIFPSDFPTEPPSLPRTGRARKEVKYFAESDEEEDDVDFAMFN
# Sequence of PDGFRα (P16234 24-1089): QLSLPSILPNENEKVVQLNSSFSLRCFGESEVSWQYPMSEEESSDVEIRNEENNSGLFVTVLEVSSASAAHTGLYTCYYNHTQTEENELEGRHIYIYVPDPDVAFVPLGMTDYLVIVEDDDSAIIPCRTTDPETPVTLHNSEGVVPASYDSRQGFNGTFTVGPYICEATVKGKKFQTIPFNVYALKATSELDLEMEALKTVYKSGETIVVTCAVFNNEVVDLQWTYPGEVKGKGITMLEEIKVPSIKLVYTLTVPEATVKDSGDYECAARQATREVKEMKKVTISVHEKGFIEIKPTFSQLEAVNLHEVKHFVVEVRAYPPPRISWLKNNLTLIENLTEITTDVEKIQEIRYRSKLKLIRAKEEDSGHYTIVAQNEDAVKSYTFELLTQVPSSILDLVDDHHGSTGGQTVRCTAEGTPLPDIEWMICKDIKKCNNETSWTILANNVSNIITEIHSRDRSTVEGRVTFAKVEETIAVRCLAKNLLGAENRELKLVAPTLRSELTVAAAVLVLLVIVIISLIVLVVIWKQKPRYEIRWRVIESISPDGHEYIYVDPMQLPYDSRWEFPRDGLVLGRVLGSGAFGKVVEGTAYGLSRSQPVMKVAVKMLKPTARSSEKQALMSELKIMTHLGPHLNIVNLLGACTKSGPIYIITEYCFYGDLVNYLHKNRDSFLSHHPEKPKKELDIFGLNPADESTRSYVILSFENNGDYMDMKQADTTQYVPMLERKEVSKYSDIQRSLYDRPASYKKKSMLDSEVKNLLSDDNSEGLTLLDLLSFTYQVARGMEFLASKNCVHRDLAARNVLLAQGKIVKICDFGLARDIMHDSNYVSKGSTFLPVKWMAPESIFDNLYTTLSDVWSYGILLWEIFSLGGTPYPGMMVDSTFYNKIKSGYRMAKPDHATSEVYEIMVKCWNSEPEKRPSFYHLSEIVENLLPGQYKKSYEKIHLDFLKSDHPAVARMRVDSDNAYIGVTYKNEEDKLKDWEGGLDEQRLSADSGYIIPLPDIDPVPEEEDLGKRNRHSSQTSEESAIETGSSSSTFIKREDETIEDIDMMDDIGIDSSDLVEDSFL
smiles,measurement,setting,value
"O=c1nc(SCc2cc(F)cc(C(F)(F)F)c2)nc(SCc2ccc3sccc3c2)[nH]1 [Compound 24, 6-((Benzo[b]thiophen-5-ylmethyl)thio)−4-((3-fluoro-5-(trifluoromethyl)benzyl)thio)−1,3,5-triazin-2(1H)-one]",activity at 10 µM,DNA-PK,83%
same,activity at 10 µM,Fms,77%
same,activity at 10 µM,MEKK3,87%
same,linear plasmid in the cleavage assay (in words),human topo IIα [1],a low level of linear plasmid was detected at 15.6 μM and above
same,solubility (in words),[2],more soluble compared to the benzyl-substituted analogues
same,activity at 10 µM,JAK2,107%
same,linear product in the competitive cleavage assay (in words),human topo IIα [3],appeared to reduce the linear product of the etoposide-topoIIα cleavage complex at lower concentrations
same,unwinding / intercalation (in words),wheatgerm topo I,inhibitors rather than intercalators
same,activity at 10 µM,ATM,86%
same,activity at 10 µM,Flt3,93%
same,interaction with the ATPase domain of topo IIα by STD NMR (in words),[4],confirmed the interaction
same,activity at 10 µM,Ret,91%
same,activity at 10 µM,Src(1-530),127%
same,activity at 10 µM,PDGFRα,106%
same,activity at 10 µM,cKit,99%
same,activity at 10 µM,c-RAF,110%
same,activity at 10 µM,PKBα,105%
same,activity at 10 µM,PKA,86%
same,activity at 10 µM,B-Raf,93%
same,activity at 10 µM,FGFR3,92%
same,inhibition of the panel of 20 human protein kinases (in words),[5],no significant inhibitory effect was observed
same,IC50,human topo IIβ,9.9 ± 0.4 µM
same,activity at 10 µM,Flt1,93%
same,activity at 10 µM,EGFR,100%
same,activity at 10 µM,IGF-1R,92%
same,cytotoxic activity in NCI-60 (in words),[6],marginal cytotoxicity in several leukemia cell lines
same,activity at 10 µM,CDK1/cyclinB,124%
same,mode of inhibition with respect to ATP (in words),human topo II,no noticeable decrease in IC50 values
same,activity at 10 µM,FGFR1,90%
"O=c1nc(SCc2ccc(C(F)(F)F)cc2)nc(SCc2ccc3sccc3c2)[nH]1 [Compound 25, 6-((Benzo[b]thiophen-5-ylmethyl)thio)−4-((4-(trifluoromethyl)benzyl)thio)−1,3,5-triazin-2(1H)-one]",inhibition at 10 µM,U251,80%
same,inhibition at 10 µM,SK-MEL-5,89.5%
same,cytotoxic activity in NCI-60 (in words),[6],more diverse and potent cytotoxic effects
"O=c1nc(SCc2cc(F)cc(C(F)(F)F)c2)nc(SCc2ccc3nc(Cl)ccc3c2)[nH]1 [Compound 30, 6-(((2-Chloroquinolin-6-yl)methyl)thio)−4-((3-fluoro-5-(trifluoromethyl)benzyl)thio)−1,3,5-triazin-2(1H)-one]",linear plasmid in the cleavage assay (in words),human topo IIα [1],only a very weak increase in the linear plasmid at the highest concentration of 125 μM
same,solubility (in words),[2],more soluble compared to the previous series; also recorded: more soluble compared to the benzyl-substituted analogues
same,linear product in the competitive cleavage assay (in words),human topo IIα [3],decreased the amount of linear product of the etoposide-topo IIα complex
same,unwinding / intercalation (in words),wheatgerm topo I,inhibitors rather than intercalators
same,interaction with the ATPase domain of topo IIα by STD NMR (in words),[4],confirmed the interaction
same,IC50,human topo IIβ,10.6 ± 28.8 µM
same,IC50,human topo IIα [7],12 ± 4.8 µM
same,mode of inhibition with respect to ATP (in words),human topo II,ATP-competitive inhibition
